An excerpt weighted towards active compounds, which were near 0.44% of everything screened.
S100A4 MyoIIA = S100A4-myosin IIA interaction inhibition; S100A4/TAMRA-MyoIIA peptide fluorescence polarization; inhibition, % at 10.7 µM; 0.14% of 360,000 active; P26447;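 active = mean inhibition of at least 70% across replicates, with every replicate also reaching that level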
Target sequence (P26447 whole entry, looked up): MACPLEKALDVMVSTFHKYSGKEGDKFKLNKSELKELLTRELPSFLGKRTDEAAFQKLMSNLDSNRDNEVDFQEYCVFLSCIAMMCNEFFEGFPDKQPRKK
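Material: S100A4 monomer (human). Medium: Calcium-containing HEPES buffer, pH 7.2. Probe or stimulus: labelled myosin peptide probe, 5 nM. Compound dosing: one concentration per compound. Timing: polarization read 5 min after assay mix addition, stable 5–60 min. Benchmarks: DMSO as neutral control, TFP as positive control.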
FN deposition inh = fibronectin deposition inhibition; AH1F fibroblasts, Alexa488-fibronectin deposition fluorescence, overnight; inhibition, % at 12.6 µM; 0.086% of 350,000 active; AID 743247;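 active = mean inhibition across replicates of 30% or more, regardless of how many single replicates reach that level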
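Material: AH1F fibroblasts assembling fluorescent fibronectin matrix; amount: 10000 AH1F cells/well; medium: DMEM, 2% serum; reagent: Alexa488-fibronectin, 24 nM final in well; dosing: single compound dose, delivered by pin transfer; incubation: 1 h adhesion, overnight exposure; detection: fluorescence after three HBSS washes, excitation 485 nm, emission 525 nm; measure: fibronectin deposition inhibition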
PDI inh = blocks human protein disulfide isomerase activity | P07237 | PDI insulin aggregation turbidity, A650, 90 min | inhibition, % at 10 µM | 0.052% of 350,000 active | AID 588391;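 active = mean inhibition across replicates of 30% or more, whatever share of single replicates reach that level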
RAD54 inh = inhibitors of human RAD54 branch migration | 0.14% of 360,000 active | inhibition, % at 10.4 µM | Q92698 | RAD54 Holliday junction branch migration, FAM/BHQ fluorescence;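 active = mean normalized replicate activity at least 40 and at least half of replicates scoring 40 or more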;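 note: inhibitors cause a drop in the FAM fluorescence signal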
ERp5 inh = blocks human ERp5 reductase activity on insulin; Q15084; ERp5 insulin aggregation, absorbance 650 nm, 90 min; inhibition, % at 9.99 µM; 0.05% of 350,000 active; AID 651711;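 active = mean replicate inhibition above about 25%, with every replicate also reaching it, limit read from the data, passing the limit was not always enough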
Target sequence (Q15084 whole entry, looked up): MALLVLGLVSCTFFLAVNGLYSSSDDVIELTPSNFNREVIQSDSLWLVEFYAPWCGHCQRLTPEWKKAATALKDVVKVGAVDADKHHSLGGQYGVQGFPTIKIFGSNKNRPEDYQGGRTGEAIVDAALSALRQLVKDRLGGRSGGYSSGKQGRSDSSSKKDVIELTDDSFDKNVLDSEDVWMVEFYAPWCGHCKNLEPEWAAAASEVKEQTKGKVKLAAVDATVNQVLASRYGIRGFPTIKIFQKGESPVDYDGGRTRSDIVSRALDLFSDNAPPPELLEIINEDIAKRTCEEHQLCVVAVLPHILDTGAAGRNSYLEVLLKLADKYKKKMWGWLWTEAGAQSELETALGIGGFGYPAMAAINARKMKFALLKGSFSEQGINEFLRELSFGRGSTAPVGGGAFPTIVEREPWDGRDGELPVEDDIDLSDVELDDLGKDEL
PglD DTNB = PglD (C. jejuni) enzyme inhibition. inhibition, % at 12.5 µM. purified PglD enzyme, DTNB colorimetric CoA detection. 0.098% of 360,000 active; in the data active = inhibition above about 16%, passing the limit was not always enough
Hits are given with their value; i = inactive; nt = not tested or not shown.

SMILES | S100A4 MyoIIA | FN deposition inh | PDI inh | RAD54 inh | ERp5 inh | PglD DTNB
C[C@@H]1CN([C@@H](C)CO)C(=O)c2cc(NC(=O)CCN3CCOCC3)ccc2O[C@H]1CN(C)S(=O)(=O)c1ccccc1 | i | nt | nt | i | i | i
CCCN1CCN(CCCNC(=O)c2cc3c(=O)[nH]c4ccc(C)cc4c3s2)CC1 | i | i | i | nt | i | nt
O=C1C(SCCO)=C(SCCO)C(=O)c2ccccc21 | i | 42.9 | i | i | i | i
C[C@@H]1CCCCO[C@@H](CN(C)C(=O)NC2CCCCC2)[C@@H](C)CN([C@H](C)CO)C(=O)c2cc(NS(=O)(=O)c3ccc(F)cc3)ccc2O1 | i | i | nt | i | i | i
C[C@@H]1CCCCO[C@H](CN(C)S(=O)(=O)c2ccc(Cl)cc2)[C@@H](C)CN([C@@H](C)CO)C(=O)c2cc(NS(=O)(=O)c3ccc(F)cc3)ccc2O1 | 120 | i | nt | i | i | i
C[N+](C)(C)CC(=O)N/N=C/c1c2ccccc2cc2ccccc12 | i | i | i | 91.9 | i | i
Cc1ccc(S(=O)(=O)N(C)C[C@H]2OCCCC[C@H](C)Oc3ccc(NS(=O)(=O)c4ccccc4)cc3C(=O)N([C@H](C)CO)C[C@@H]2C)cc1 | 97 | i | nt | i | i | i
COc1ccc(S(=O)(=O)N(C)C[C@@H]2OCCCC[C@@H](C)Oc3ccc(NC(=O)Nc4ccc(C(F)(F)F)cc4)cc3C(=O)N([C@H](C)CO)C[C@@H]2C)cc1 | 99.0 | nt | nt | i | i | i
CC(CCC(=O)NN)C1CCC2C3CCC4CC(O)CCC4(C)C3CCC12C (stereo unspecified) | i | i | i | nt | i | nt
COC1=CC(=O)c2c(ccc3ncnc(N)c23)C1=O | i | 31.2 | i | nt | i | nt
CN1C(=O)NC(c2ccccc2[N+](=O)[O-])C2=C1CCCC2=O (stereo unspecified) | 117.4 | i | i | i | i | i
COc1cccc(NC(=O)N(C)C[C@@H]2Oc3cc(C#Cc4ccc(F)cc4)ccc3S(=O)(=O)N([C@@H](C)CO)C[C@@H]2C)c1 | i | i | nt | i | i | i
C[C@@H]1CCCCO[C@@H](CN(C)C(=O)CCC(F)(F)F)[C@@H](C)CN([C@@H](C)CO)C(=O)c2cc(NS(=O)(=O)c3ccc(Cl)cc3)ccc2O1 | i | i | nt | i | 70 | i
CCN(CC)S(=O)(=O)c1ccc2c(c1)N(CC(=O)NCCN1CCOCC1)C(=O)CO2 | i | i | i | i | 28 | i
c1ccc(Cn2nnc3c(Nc4ccc5c(c4)OCO5)nc(C4CC4)nc32)cc1 | nt | i | 65.7 | nt | nt | nt
Cc1ccc2c(c1)Oc1ccc([N+](=O)[O-])cc1C(=O)N2 | i | i | i | nt | i | nt
C/C=C/c1ccc2c(c1)O[C@@H](CN(C)CC1CCOCC1)[C@H](C)CN([C@@H](C)CO)S2(=O)=O | i | nt | nt | i | i | i
O=C(N/N=C/c1cccs1)c1cccc(NC(=O)c2ccc(Cl)cc2)c1 | i | 35.2 | nt | nt | i | nt
O=C(Cc1ccncc1)Nc1ccc2c(c1)[C@H]1C[C@@H](CC(=O)N3CCCCC3)O[C@H](CO)[C@H]1O2 | nt | i | nt | nt | nt | nt
O=C(NCC[C@H]1CC[C@H](NC(=O)c2cccnc2)[C@@H](CO)O1)Nc1ccc(C(F)(F)F)cc1 | i | i | nt | i | i | i
COc1ccc2nc(C)cc(Nc3ccc(C(=O)O)cc3)c2c1 | i | nt | i | i | i | i
O=C(Nc1ccccc1F)N1[C@@H]2CNC[C@H]1C2c1ccc(-c2cccnc2)cc1 (stereo partly specified) | i | i | nt | nt | i | nt
CCOC(=O)C1CCN(c2c(NCCCN(C)C3CCCCC3)c(=O)c2=O)CC1 | i | i | 34 | i | i | i
O=C(C1CCCC1)N1CCCCN2[C@H](C1)[C@H](c1ccc(C#CC3CC3)cc1)[C@@H]2CO | i | nt | nt | i | i | i
COCC(=O)N1CC2(CCN(Cc3ccccc3)CC2)c2c(n(C)c3cc(OC)ccc23)[C@H]1CO | i | nt | nt | nt | i | nt
SMILES | S100A4 MyoIIA | FN deposition inh | PDI inh | RAD54 inh | ERp5 inh | PglD DTNB
CCN(CC)CCNC(=O)c1ccc(NC(=O)/C=C/c2cc(OC)c(OC)c(OC)c2)cc1 | i | i | i | 62.2 | i | i
O=C(NCc1ccc(F)cc1)OC1CC2CC1[C@H]1CCCCN1C2=O (stereo partly specified) | i | 30.3 | nt | nt | i | nt
CNC[C@@H](CC1CCCCC1)NC[C@H](CC(C)C)NCCc1cccc(C(F)(F)F)c1 | i | 62 | i | i | i | i
C1=C2C[N+]3(CCCC3)CC2Cc2ccc3ccccc3c21 (stereo unspecified) | i | nt | i | 54.1 | i | i
Cc1ccc(S(=O)(=O)Nc2ccc3c(c2)CC(=O)N([C@@H](C)CO)C[C@@H](C)[C@H](CN(C)Cc2ccc(C(=O)O)cc2)O3)cc1 | i | nt | nt | nt | i | nt
CC1=C(N2CCOCC2)CCC1=O | 85.5 | i | i | i | i | i
CC(C)NC(=O)Nc1ccc2c(c1)C(=O)N([C@@H](C)CO)C[C@H](C)[C@H](CN(C)C(=O)c1ccncc1)OCCCC[C@H](C)O2 | 96.1 | i | nt | i | i | i
O=C(NCCCN1CCCCCC1)c1cc2c(=O)oc3ccccc3c2s1 | i | i | i | i | i | i
CC(=O)N1[C@H](C(=O)NCCCN(C)C)[C@@H](CO)[C@@H]2Cn3c(ccc(-c4cccc(F)c4)c3=O)[C@@H]21 | 100.8 | nt | nt | i | i | i
CCCN1C(=O)/C(=C\C=C2\N(CC)c3ccccc3C2(C)C)SC1=S | i | i | i | i | i | i
CC(C)Sc1nnc([C@H](Cc2c[nH]c3ccccc23)NC(=O)OC(C)(C)C)o1 | nt | i | 44 | i | nt | i
Cc1ccc2oc(=O)c3cc(C(=O)NCCCN4CC(C)CC(C)C4)sc3c2c1 (stereo unspecified) | i | i | i | i | i | i
O=C(C[C@@H]1CC[C@H]2[C@@H](COC[C@@H](O)CN2Cc2ccc3c(c2)OCO3)O1)Nc1ccc(-c2ccccc2)cc1 | nt | i | nt | i | nt | i
COCCNC(=O)C[C@H]1CC[C@@H]2[C@H](COC[C@H](O)CN2C(=O)Nc2ccccc2OC)O1 | i | i | nt | i | i | i
CC=Cc1ccc2n(c1=O)C[C@@H]1[C@@H](CO)[C@H](C(=O)Nc3ccccc3)N(CC3CCCC3)[C@H]21 (mixture of isomers) | i | nt | nt | i | i | i
O=C(NCc1ccc2c(c1)OCO2)c1nc(S(=O)(=O)Cc2ccccc2)ncc1Cl | i | i | i | i | i | i
OCCNc1nc(-c2ccccc2)nc2ccccc12 | i | i | i | nt | i | nt
C/C=C/c1ccc([C@H]2[C@@H](CO)N(C(=O)c3cnccn3)C23CN(C(=O)C2CC2)C3)cc1 | i | i | nt | nt | i | nt
CN1/C(=C\C=C2/SC(=S)NC2=O)C(C)(C)c2ccccc21 | 104 | i | i | nt | i | nt
CCN(CC)CCN(C(=O)C1=COCCO1)c1nc2ccc(C)cc2s1 | i | i | i | i | i | i
